What was measured:
A549 = experiment: Antiproliferative activity against human A549 cells after 48 hrs by MTT assay; format: functional, cell-based; conditions: A549, 48 h
How it was run: (§1)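 Cells in exponential growth harvested and seeded at 1 ×10⁴ cells/well, incubated 24 h at 37 °C, then exposed to a range of compound concentrations for 48 h. Viability read by MTT; IC₅₀ derived from dose-dependent growth inhibition.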

Caco-2 = experiment: Antiproliferative activity against human Caco-2 cells after 48 hrs by MTT assay; format: functional, cell-based; conditions: Caco-2, 48 h; how it was run: as §1
[1] = Antiproliferative activity against human ECV304 cells after 48 hrs by MTT assay; format: cell-based; conditions: ECV-304, 48 h; how it was run: as §1
PANC-1 = experiment: Antiproliferative activity against human PANC1 cells after 48 hrs by MTT assay; format: functional, cell-based; conditions: PANC-1, 48 h
MCF7 = experiment: Antiproliferative activity against human MCF7 cells after 48 hrs by MTT assay; format: functional, cell-based; conditions: MCF7, 48 h
A-375 = experiment: Antiproliferative activity against human A375 cells after 48 hrs by MTT assay; format: functional, cell-based; conditions: A-375, 48 h
SMMC-7721 = experiment: Antiproliferative activity against human SMMC7721 cells after 48 hrs by MTT assay; format: functional, cell-based; conditions: SMMC-7721, 48 h
HT-29 = experiment: Antiproliferative activity against human HT-29 cells after 48 hrs by MTT assay; format: functional, cell-based; conditions: HT-29, 48 h
HeLa = experiment: Antiproliferative activity against human HeLa cells after 48 hrs by MTT assay; format: functional, cell-based
HEK293 = experiment: Antiproliferative activity against human HEK293 cells overexpressing EGFR after 48 hrs by MTT assay; format: cell-based; conditions: HEK293, 48 h; how it was run: as §1
A-431 = experiment: Antiproliferative activity against human A431 cells abnormally expressing EGFR after 48 hrs by MTT assay; format: functional, cell-based; conditions: A-431, 48 h; how it was run: as §1

Structure (SMILES) | IC50 (A549) [µM] | IC50 (Caco-2) [µM] | IC50 [1] [µM] | IC50 (PANC-1) [µM] | IC50 (MCF7) [µM] | IC50 (A-375) [µM] | IC50 (SMMC-7721) [µM] | IC50 (HT-29) [µM] | IC50 (HeLa) [µM] | IC50 (HEK293) [µM] | IC50 (A-431) [µM]
COC(=O)c1cc(OC(=O)c2ccc(OC)c(O)c2)c(OC)cc1CCN1CCOCC1 | 158 | 52.5 | 2.67 |  |  |  |  |  |  |  | 
CNC(=O)c1ccc(OC)c(OCCN2CCOCC2)c1-c1c(C(=O)NC)ccc(OC)c1OCC(=O)Nc1ccc(F)c(Cl)c1 | 194 | 3310 |  | 110 | 60.4 | 25.1 | 194 | 44.7 | 100 |  | 
CNC(=O)c1ccc(OC)c(O)c1-c1c(C(=O)NC)ccc(OC)c1OCCN1CCOCC1 | 259 | 75.9 | 1360 | 166 | 83.7 | 174 | 78.2 | 122 | 415 | 116 | 75.9
CNC(=O)c1ccc(OC)c(OCCN2CCNCC2)c1-c1c(C(=O)NC)ccc(OC)c1OCC(=O)Nc1ccc(F)c(Cl)c1 |  |  |  |  |  |  | 126 | 47.2 |  |  | 
COc1ccc2c(=O)oc3c(OC)cc(CCN(C)C)c4c(=O)oc1c2c34 [TASPINE] | 4.18 | 153 | 22.3 |  |  |  |  |  |  | 16 | 11.2
COC(=O)c1cc(OC(=O)c2cc(O)c(OC)cc2CCN(C)C)ccc1OC | 111 | 3100 |  |  |  |  |  |  |  |  | 
CNC(=O)c1ccc(OC)c(OCCN(C)C)c1-c1c(C(=O)NC)ccc(OC)c1OCC(=O)Nc1ccc(F)c(Cl)c1 | 241 | 167 | 57.2 | 159 | 123 | 242 | 124 | 133 | 117 |  | 
CNC(=O)c1ccc(OC)c(O)c1-c1c(C(=O)NC)ccc(OC)c1OCC(=O)Nc1ccc(F)c(Cl)c1 | 73.5 | 20.3 | 72.2 | 191 | 109 | 217 | 109 | 214 | 53.4 |  | 
COC(=O)c1cc(OC(=O)c2ccc(OC)c(O)c2)c(OC)cc1CCNc1ccc(F)c(Cl)c1 | 180 |  | 61 |  |  |  |  |  |  |  | 
COC(=O)c1cc(OC(=O)c2ccc(OC)c(O)c2)c(OC)cc1CCN(C)C | 453 | 110 |  |  |  |  |  |  |  |  | 
CNC(=O)c1ccc(OC)c(O)c1-c1c(C(=O)NC)ccc(OC)c1O | 64.7 | 104 | 113 | 217 |  | 106 | 95.7 | 200 | 97.6 | 88 | 104

Source: ChEMBL document CHEMBL1177839, “Synthesis and preliminary biological evaluation of novel taspine derivatives as anticancer agents” (Eur J Med Chem, 2010)
